# Read-outs that look alike come from different tables or passages of the source. Marks after values point to notes of the source that are not given here.
# Assays:
# [1] = Safety and tolerability, on-treatment adverse events, study 1; assay type: in vivo, human; conditions: for Abdominal pain / Accidental injury / Fever / Headache / Otitis media / Upper respiratory infection: on-treatment AE; for Abdominal pain / Accidental injury / Fever / Headache / Otitis media / Upper respiratory infection / Any AE: patients (percent); for Any AE: on-treatment
# In short: (§1)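 Patients randomized 1:1 to 20 or 40 mg delayed-release tablet once daily: about 28 days in study 1, at least 5 consecutive doses in study 2. On-treatment AEs were those occurring during dosing or within 48 h of the last dose. Vital signs were taken 2 h predose and 2, 8 and 12 h postdose on day 1. Physical exam and labs were done on the multiple-dose PK day. Telephone AE follow-up came 14 days after completion.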
# [2] = adults; cited from earlier work
# [3] = Safety and tolerability, on-treatment adverse events, study 2; assay type: in vivo, human; conditions: for Abdominal pain / Accidental injury / Fever / Headache / Otitis media: on-treatment AE; for Abdominal pain / Accidental injury / Fever / Headache / Otitis media / Any AE: patients (percent); for Any AE: on-treatment
# In short: as §1
# [4] = neonates; cited from earlier work
# [5] = Single-dose pharmacokinetics of pantoprazole delayed-release tablet, study 1; assay type: in vivo, human; conditions: for AUC / CL/F / Cmax / Tmax / Vd/F / half-life: human, plasma, po; for tlag: study 1, 6-11 y, median (range)
# [6] = Single-dose pharmacokinetics of pantoprazole delayed-release tablet, study 2; assay type: in vivo, human; conditions: for AUC / CL/F / Cmax / Tmax / Vd/F / half-life: human, plasma, po; for tlag: study 2, 12-16 y, median (range)
# [7] = study 1, 20 mg once daily (n = 11)
# [8] = study 1, 40 mg once daily (n = 13)
# [9] = study 1, 20 or 40 mg once daily
# [10] = study 1, total of both doses (n = 24)
# [11] = study 2, 20 mg once daily (n = 11)
# [12] = study 2, 40 mg once daily (n = 11)
# [13] = study 2, 20 or 40 mg once daily
# [14] = study 2, total of both doses (n = 22)
compound,measurement,setting,value
COc1ccnc(C[S+]([O-])c2nc3ccc(OC(F)F)cc3[nH]2)c1OC (centres unmarked) [pantoprazole],Abdominal pain,[1]; [7],3 (27.3)
same,Accidental injury,[1]; [7],1 (9.1)
same,Fever,[1]; [7],1 (9.1)
same,Headache,[1]; [7],1 (9.1)
same,Otitis media,[1]; [7],2 (18.2)
same,Upper respiratory infection,[1]; [7],2 (18.2)
same,Any AE,[1]; [7],9 (81.8)
same,Abdominal pain,[1]; [8],1 (7.7)
same,Accidental injury,[1]; [8],1 (7.7)
same,Fever,[1]; [8],1 (7.7)
same,Headache,[1]; [8],2 (15.4)
same,Otitis media,[1]; [8],0
same,Upper respiratory infection,[1]; [8],0
same,Any AE,[1]; [8],7 (53.8)
same,"ECG, QTc changes",[1]; [9],no abnormal QTc changes
same,serious AEs,[1]; [9],no serious AEs
same,severity of all AEs,[1]; [9],mild or moderate
same,Abdominal pain,[1]; [10],4 (16.7)
same,Accidental injury,[1]; [10],2 (8.3)
same,Fever,[1]; [10],2 (8.3)
same,Headache,[1]; [10],3 (12.5)
same,Otitis media,[1]; [10],2 (8.3)
same,Upper respiratory infection,[1]; [10],2 (8.3)
same,Any AE,[1]; [10],16 (66.7)
same,accumulation on repeated once-daily dosing,[2],does not result in accumulation
same,half-life,[2],approximately 1 hour
same,Abdominal pain,[3]; [11],0
same,Accidental injury,[3]; [11],0
same,Fever,[3]; [11],0
same,Headache,[3]; [11],0
same,Otitis media,[3]; [11],0
same,Any AE,[3]; [11],2 (18.2)
same,Abdominal pain,[3]; [12],2 (18.2)
same,Accidental injury,[3]; [12],0
same,Fever,[3]; [12],1 (9.1)
same,Headache,[3]; [12],1 (9.1)
same,Otitis media,[3]; [12],0
same,Any AE,[3]; [12],4 (36.4)
same,"ECG, QTc changes",[3]; [13],no abnormal QTc changes
same,serious AEs,[3]; [13],no serious AEs
same,severity of all AEs,[3]; [13],mild or moderate
same,Abdominal pain,[3]; [14],2 (9.1)
same,Accidental injury,[3]; [14],0
same,Fever,[3]; [14],1 (4.5)
same,Headache,[3]; [14],1 (4.5)
same,Otitis media,[3]; [14],0
same,Any AE,[3]; [14],6 (27.3)
same,mean CL/F,[4],3.67 mL/min/kg
same,AUC,[5]; 20 mg,2500 ± 2100 ng·h/mL
same,CL/F,[5]; 20 mg,6.83 mL/min/kg
same,Cmax,[5]; 20 mg,1600 ± 1200 ng/mL
same,Tmax,[5]; 20 mg,2 h
same,Vd/F,[5]; 20 mg,0.43 ± 0.3 L/kg
same,half-life,[5]; 20 mg,0.8 ± 0.2 h
same,AUC,[5]; 40 mg,3800 ± 1800 ng·h/mL
same,CL/F,[5]; 40 mg,6.67 mL/min/kg
same,Cmax,[5]; 40 mg,2100 ± 1300 ng/mL
same,Tmax,[5]; 40 mg,2 h
same,Vd/F,[5]; 40 mg,0.4 ± 0.27 L/kg
same,half-life,[5]; 40 mg,0.7 ± 0.2 h
same,tlag,"[5]; single oral 20 mg tablet, n = 10","1.0 (0.5, 2.0) h"
same,tlag,"[5]; single oral 40 mg tablet, n = 12","0.8 (0, 1.0) ^b h"
same,concentration of pantoprazole at 12 hours after the first dose,"[5]; study 1, all patients, 20 or 40 mg, lower limit of quantitation 10 ng/mL",below the lower limit of quantitation
same,AUC,[6]; 20 mg,1300 ± 600 ng·h/mL
same,CL/F,[6]; 20 mg,4.67 mL/min/kg
same,Cmax,[6]; 20 mg,900 ± 500 ng/mL
same,Tmax,[6]; 20 mg,1.5 h
same,Vd/F,[6]; 20 mg,0.32 ± 0.22 L/kg
same,half-life,[6]; 20 mg,0.8 ± 0.3 h
same,AUC,[6]; 40 mg,4300 ± 3100 ng·h/mL
same,CL/F,[6]; 40 mg,3 mL/min/kg
same,Cmax,[6]; 40 mg,2200 ± 1400 ng/mL
same,Tmax,[6]; 40 mg,2 h
same,Vd/F,[6]; 40 mg,0.21 ± 0.06 L/kg
same,half-life,[6]; 40 mg,0.9 ± 0.3 h
same,tlag,"[6]; single oral 20 mg tablet, n = 9","1.0 (0, 2.5) ^c h"
same,tlag,"[6]; single oral 40 mg tablet, n = 11","1.0 (0, 8) h"

# Source: paper PMC3190583 (Journal of clinical pharmacology, 2010)
